≈ marks a conversion by molar mass, not a printed value. Calls of active or inactive are those of the source. No cut-off for these calls is given here.
Assays:
Rattus norvegicus [1] = experiment: Antirestenotic activity in Sprague-Dawley rat assessed as reduction in balloon injury-induced PCNA expression in carotid artery at 10 and 20 mg/mL, administered topically measured after 2 weeks by immunohistochemistry
[2] = molecular target: Focal adhesion kinase 1 (Rattus norvegicus) (UniProt O35346); experiment: Inhibition of FAK-mediated FBS-induced cell migration of rat A10 cells at 10 ug/mL after 18 hrs by scratch-wound assay; type: cell-based
Method in brief: (§1)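 A10 VSMC (3 × 10^4) grown to 80–90% confluence in six-well plates, and the monolayer centre scraped with a micropipet tip. After a PBS wash, cells were exposed to 10, 15 or 20 μg/mL and photographed at 18 h. Cells crossing lines drawn at the original wound edges were counted in six random fields per triplicate treatment. Three experiments.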

A10 [3] = experiment: Antiproliferative activity against rat A10 cells at 30 to 40 ug/mL after 24 hrs by MTT assay relative to control; type: cell-based; settings: a10, 24 h
Method in brief: (§2)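 A10 rat aortic VSMC seeded at 1 × 10^4 cells/well in DMEM with 10% FBS for 24 h, washed, then exposed for 24 h to 10% FBS alone or serial dilutions (5–40 μg/mL). MTT added (3 mg/mL stock in PBS) for 2 h at 37 °C, formazan dissolved in DMSO, absorbance read at 570 nm. Three separate experiments.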

[4] = molecular target: Focal adhesion kinase 1 (Rattus norvegicus) (UniProt O35346); experiment: Inhibition of FAK-mediated FBS-induced cell migration of rat A10 cells at 15 ug/mL after 18 hrs by scratch-wound assay; type: cell-based
Method in brief: as §1

Rattus norvegicus [5] = experiment: Antirestenotic activity in Sprague-Dawley rat assessed as reduction in balloon injury-induced neointimal:[…] area ratio in carotid artery at 20 mg/mL, administered topically measured after 2 weeks by hematoxylin and eosin staining method relative to vehicle-treated control; type: functional; parameters: scale not given: the % may be the effect or the level left
Method in brief: (§3)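 Male Sprague–Dawley rats (350–400 g) underwent carotid balloon injury, 8 per group: untreated injury control or a 10 or 20 mg/mL solution. Sham controls were included. Vessels were embedded, cut into 10 μm sections and stained with H&E. The neointimal:media area ratio was measured by computerized image analysis. Two separate experiments.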

[6] = molecular target: Focal adhesion kinase 1 (Rattus norvegicus) (UniProt O35346); experiment: Inhibition of FAK-mediated FBS-induced cell migration of rat A10 cells at 20 ug/mL after 18 hrs by scratch-wound assay; type: cell-based
Method in brief: as §1

Rattus norvegicus [7] = experiment: Antirestenotic activity in Sprague-Dawley rat assessed as reduction in balloon injury-induced neointimal:[…] area ratio in carotid artery at 10 mg/mL, administered topically measured after 2 weeks by hematoxylin and eosin staining method relative to vehicle-treated control; type: functional; parameters: scale not given: the % may be the effect or the level left
Method in brief: as §3

A10 [8] = experiment: Antiproliferative activity against rat A10 cells at 5 to 25 ug/mL after 24 hrs by MTT assay relative to control; type: cell-based; settings: a10, 24 h
Method in brief: as §2

A10 [9] = experiment: Upregulation of TIMP2 expression in rat A10 cells after 24 hrs by Western blot analysis; type: functional, cell-based
Method in brief: (§4)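 A10 VSMC in six-well plates incubated 24 h with 10, 15 and 20 μg/mL in DMEM containing 15% FBS, with 15% FBS as control. Lysed in SDS/DTT buffer at 95 °C. Western blot on PVDF used specific antibodies (p-AKT, PI3K, p-FAK, TIMP-1, TIMP-2), β-actin loading control, ECL detection, and densitometry relative to control as 100%.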

[10] = molecular target: Focal adhesion kinase 1 (Rattus norvegicus) (UniProt O35346); experiment: Inhibition of FAK in rat A10 cells assessed as inhibition of serum-induced PI3K expression after 24 hrs by Western blot analysis; type: cell-based
Method in brief: as §4

A10 [11] = experiment: Upregulation of TIMP1 expression in rat A10 cells after 24 hrs by Western blot analysis; type: functional, cell-based
Method in brief: as §4

A10 [12] = experiment: Induction of apoptosis in rat A10 cells assessed as sub-G1 cells at 10 to 40 ug/mL after 24 hrs by PI-staining based flow cytometric analysis relative to vehicle-treated control; type: cell-based; settings: a10, 24 h
Method in brief: (§5)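 A10 VSMC treated 24 h with 10–60 μg/mL in 15% FBS, with […] alone as control. Cells harvested with trypsin-EDTA, fixed in 70% ethanol and stained with propidium iodide plus RNase A and Nonidet P-40 for at least 30 min on ice in the dark. Three experiments.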

[13] = molecular target: Focal adhesion kinase 1 (Rattus norvegicus) (UniProt O35346); experiment: Inhibition of FAK-mediated ERK2 phosphorylation in rat A10 cells after 30 mins by Western blot analysis; type: cell-based
Method in brief: (§6)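 Western blot of A10 VSMC after 30 min exposure to 10, 15 and 20 μg/mL, probed for phosphorylated ERK1/2 alongside total ERK1/2. Serum-stimulated cells served as comparison. ECL detection.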

[14] = molecular target: Focal adhesion kinase 1 (Rattus norvegicus) (UniProt O35346); experiment: Inhibition of FAK in rat A10 cells assessed as inhibition of serum-induced AKT phosphorylation after 24 hrs by Western blot analysis; type: cell-based
Method in brief: as §4

A10 [15] = experiment: Antiproliferative activity against rat A10 cells after 24 hrs by MTT assay; type: cell-based
Method in brief: as §2

[16] = molecular target: Focal adhesion kinase 1 (Rattus norvegicus) (UniProt O35346); experiment: Inhibition of FAK-mediated […] activity in rat A10 cells after 24 hrs by zymographic analysis; type: cell-based
Method in brief: (§7)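 Culture medium of A10 VSMC treated 24 h was electrophoresed (120 V, 90 min) in 10% SDS-PAGE with 0.1% gelatin. Gels were washed in 2.5% Triton X-100, then incubated overnight (12–15 h) at 37 °C in 40 mM Tris-HCl pH 8.0 with 10 mM CaCl2 and 1% NaN3. Stained with Coomassie blue and destained.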

[17] = molecular target: Focal adhesion kinase 1 (Rattus norvegicus) (UniProt O35346); experiment: Inhibition of FAK-mediated MMP2 activity in rat A10 cells after 24 hrs by zymographic analysis; type: cell-based
Method in brief: as §7

[18] = molecular target: Focal adhesion kinase 1 (Rattus norvegicus) (UniProt O35346); experiment: Inhibition of FAK phosphorylation in rat A10 cells after 24 hrs by Western blot analysis; type: cell-based
Method in brief: as §4

A10 [19] = experiment: Induction of cell cycle arrest in rat A10 cells assessed as S phase cells at 10 to 40 ug/mL after 24 hrs by PI-staining based flow cytometric analysis relative to vehicle-treated control; settings: a10, 24 h
Method in brief: as §5

[20] = molecular target: Focal adhesion kinase 1 (Rattus norvegicus) (UniProt O35346); experiment: Inhibition of FAK-mediated ERK1 phosphorylation in rat A10 cells after 30 mins by Western blot analysis; type: cell-based
Method in brief: as §6

[21] = molecular target: Focal adhesion kinase 1 (Rattus norvegicus) (UniProt O35346); experiment: Inhibition of FAK-mediated FBS-induced migration of rat A10 cells at 15 and 20 ug/mL after 18 hrs by transwell assay; type: cell-based
Method in brief: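 Trans-well chambers with 6.5 mm polycarbonate filters, 8 μm pores. A10 VSMC (4 × 10^5 mL−1) with 0–20 μg/mL in serum-free DMEM were placed in the upper chamber for 18 h at 37 °C. Cells on the lower filter surface were methanol-fixed, Giemsa-stained and counted at 200× in 10 random fields. Three experiments in duplicate.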

Focal adhesion kinase 1 (Rattus norvegicus), sequence (O35346 whole entry): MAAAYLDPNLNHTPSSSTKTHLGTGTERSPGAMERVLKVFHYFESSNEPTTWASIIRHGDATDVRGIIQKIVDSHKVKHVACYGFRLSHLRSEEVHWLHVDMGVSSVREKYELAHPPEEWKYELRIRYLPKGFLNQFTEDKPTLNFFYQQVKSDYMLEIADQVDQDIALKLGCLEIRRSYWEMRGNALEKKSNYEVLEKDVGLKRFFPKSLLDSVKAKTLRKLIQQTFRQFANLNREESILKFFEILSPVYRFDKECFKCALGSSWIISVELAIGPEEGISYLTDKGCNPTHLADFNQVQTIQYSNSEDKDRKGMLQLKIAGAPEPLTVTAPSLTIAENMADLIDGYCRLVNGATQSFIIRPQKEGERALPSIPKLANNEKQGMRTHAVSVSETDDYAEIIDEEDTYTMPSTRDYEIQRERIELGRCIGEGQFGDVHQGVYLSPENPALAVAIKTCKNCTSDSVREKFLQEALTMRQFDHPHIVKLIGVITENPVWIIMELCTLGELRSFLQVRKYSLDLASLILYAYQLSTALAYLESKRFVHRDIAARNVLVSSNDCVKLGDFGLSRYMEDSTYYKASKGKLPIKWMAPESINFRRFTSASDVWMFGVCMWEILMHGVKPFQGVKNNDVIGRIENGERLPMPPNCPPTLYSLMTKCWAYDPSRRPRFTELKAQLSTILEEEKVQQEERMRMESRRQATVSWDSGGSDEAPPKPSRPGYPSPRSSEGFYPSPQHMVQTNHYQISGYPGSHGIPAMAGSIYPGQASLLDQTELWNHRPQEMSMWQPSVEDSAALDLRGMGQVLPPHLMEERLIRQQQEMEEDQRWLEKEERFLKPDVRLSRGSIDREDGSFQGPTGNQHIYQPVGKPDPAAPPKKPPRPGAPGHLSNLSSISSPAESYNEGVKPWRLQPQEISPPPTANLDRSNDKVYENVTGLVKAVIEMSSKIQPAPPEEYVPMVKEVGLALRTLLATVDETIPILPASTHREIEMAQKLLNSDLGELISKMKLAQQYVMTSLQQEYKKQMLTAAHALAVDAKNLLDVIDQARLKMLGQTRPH

inhibition [2]: 12%
inhibition [4]: 6.51%
inhibition [6]: 43.2%
inhibition [10]: Dose-dependent effect
inhibition [13]: Dose-dependent effect
inhibition [14]: Dose-dependent effect
inhibition [16]: Dose-dependent effect
inhibition [17]: Dose-dependent effect
inhibition [18]: Dose-dependent effect
inhibition [20]: Dose-dependent effect
inhibition [21]: Active
SMILES: CC(=O)/C=C(O)/C=C/c1ccc(O)c(O)c1 [HISPOLON]
Activity (Rattus norvegicus [1]): Active
Activity (A10 [3]): Toxic
Activity (Rattus norvegicus [5]): 58%
Activity (Rattus norvegicus [7]): 25%
Activity (A10 [8]): < 10%
Activity (A10 [9]): Dose-dependent effect
Activity (A10 [11]): Dose-dependent effect
Activity (A10 [12]): Non-toxic
IC50 (A10 [15]; Rattus norvegicus, A10, 24 h): 37 µg/mL (≈ 168 µM)
Activity (A10 [15]; rat, a10, 24 h): Dose-dependent effect
Activity (A10 [19]): Non-toxic

Reference: ChEMBL document CHEMBL2146386, “Hispolon attenuates balloon-injured neointimal formation and modulates vascular smooth muscle cell migration via AKT and ERK phosphorylation” (J Nat Prod, 2012)
